In ChEMBL document CHEMBL1155986, “Discovery of 4H-pyrazolo[1,5-a]pyrimidin-7-ones as potent inhibitors of hepatitis C virus polymerase” (Bioorg Med Chem Lett, 2009):
pIC50: −log10 of the molar value.

Tests used:
[1] = Inhibition of HCV NS5B deltaC55 polymerase assessed as [3H]GTP incorporation after 50 min by scintillation proximity assay; parameters: species or system Hepacivirus hominis
Procedure, shortened: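 NS5B Δ55 construct (6 nM) with biotinylated oligoG12/polyC template/primer, [3H]-GTP and unlabelled GTP, in 20 mM HEPES pH 7.3, 7.5 mM DTT, 10 mM MgCl2, 60 mM NaCl, BSA and RNasIN. Reactions ran 50 min at room temperature, were stopped with streptavidin SPA beads containing 100 mM EDTA, and were scintillation counted. IC50 came from single experiments over 11 twofold dilutions, accepted only if the positive internal control fell within its SD range.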

[2] = Inhibition of HCV NS5B deltaC21 polymerase assessed as [3H]GTP incorporation after 3 hrs by scintillation proximity assay; parameters: species or system Hepacivirus hominis; settings: for pIC50: read-out: IC50
Procedure, shortened: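 Scintillation proximity assay with the NS5B Δ21 construct at 50 nM, using a polyC/oligoG template/primer with raised GTP and [3H]-GTP levels. The reaction ran 3 h at room temperature, and labelled GTP incorporation was read by scintillation counting.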

Hepatitis C virus = assay: Antiviral activity against HCV by cell-based replicon assay; type: functional, Hepacivirus hominis

| Compound | pIC50 [1] | pIC50 [2] | IC50 [2] | Activity (Hepatitis C virus) |
| --- | --- | --- | --- | --- |
| O=C(O)c1cc2[nH]c(-c3ccc(OCc4ccccc4)cc3)c(CCCc3ccccc3)c(=O)n2n1 | 5.23 | 5.60 | – | – |
| O=C(O)c1cc2[nH]c(-c3cccs3)c(C3CCCCC3)c(=O)n2n1 | 5.19 | 5.96 | – | – |
| CC(C)Cc1c(-c2ccc(OCc3ccccc3)cc2)[nH]c2cc(C(=O)O)nn2c1=O | 4.82 | 5.02 | – | – |
| O=C(O)c1cc2[nH]c(-c3ccc(Oc4ccccc4)cc3)c(C3CCCCC3)c(=O)n2n1 | 5.20 | – | Not Active | – |
| O=C(O)c1cc2[nH]c(-c3ccc(OCc4cccc(OC(F)(F)F)c4)cc3)c(C3CCCCC3)c(=O)n2n1 | 5.66 | 5.82 | – | – |
| COc1ccc(-c2[nH]c3cc(C(=O)O)nn3c(=O)c2C2CCCCC2)cc1 | 5.41 | – | Not Active | – |
| O=C(O)c1cc2[nH]c(-c3ccc(OCc4ccccc4)cc3)c(CC3CCC3)c(=O)n2n1 | 5.06 | 5.55 | – | – |
| O=C(N[C@@H](Cc1c[nH]cn1)C(=O)O)c1cc2[nH]c(-c3ccco3)c(C3CCCCC3)c(=O)n2n1 | – | 6.19 | – | – |
| COc1cccc(COc2ccc(-c3[nH]c4cc(C(=O)O)nn4c(=O)c3C3CCCCC3)cc2)c1 | 5.92 | 6.00 | – | – |
| O=C(O)c1cc2[nH]c(-c3ccc(OCc4ccccc4)cc3)c(-c3ccccc3)c(=O)n2n1 | < 4.30 | < 4.90 | – | – |
| O=C(N[C@@H](Cc1ccc(O)cc1)C(=O)O)c1cc2[nH]c(-c3cccc(F)c3)c(C3CCCCC3)c(=O)n2n1 | – | 6.17 | – | – |
| CC(C)=CCCc1c(-c2ccc(OCc3ccccc3)cc2)[nH]c2cc(C(=O)O)nn2c1=O | 5.00 | 5.46 | – | – |
| O=C(O)c1cc2[nH]c(-c3ccc(OCc4ccccc4)cc3)c(C3CCCCC3)c(=O)n2n1 | 5.82 | 6.00 | – | – |
| COc1cccc(Oc2ccc(-c3[nH]c4cc(C(=O)O)nn4c(=O)c3C3CCCCC3)cc2)c1 | 6.05 | – | Not Active | – |
| O=C(O)c1cc2[nH]c(-c3ccc(Oc4cccc(Cl)c4)cc3)c(C3CCCCC3)c(=O)n2n1 | 5.48 | – | Not Active | – |
| O=C(O)c1cc2[nH]c(-c3ccc(Cc4ccccc4)cc3)c(C3CCCCC3)c(=O)n2n1 | 5.40 | 5.59 | – | – |
| CC(C)CCc1c(-c2ccc(OCc3ccccc3)cc2)[nH]c2cc(C(=O)O)nn2c1=O | 5.24 | 5.82 | – | – |
| COCCc1c(-c2ccc(OCc3ccccc3)cc2)[nH]c2cc(C(=O)O)nn2c1=O | 4.89 | 5.43 | – | – |
| O=C(O)c1cc2[nH]c(-c3ccc(-c4ccccc4)cc3)c(C3CCCCC3)c(=O)n2n1 | 5.48 | 5.51 | – | – |
| O=C(O)c1cc2[nH]c(-c3ccc(Oc4cccc(C(F)(F)F)c4)cc3)c(C3CCCCC3)c(=O)n2n1 | 6.03 | – | Not Active | – |
| O=C(O)c1cc2[nH]c(-c3ccc(OCc4ccccc4)cc3)c(Cc3ccccc3)c(=O)n2n1 | 5.05 | 5.38 | – | – |
| C=CCCc1c(-c2ccc(OCc3ccccc3)cc2)[nH]c2cc(C(=O)O)nn2c1=O | 4.82 | 5.17 | – | – |
| O=C(O)c1cc2[nH]c(-c3ccc(OCc4ccccc4)cc3)c(CCc3ccccc3)c(=O)n2n1 | 5.66 | 5.92 | – | – |
| C=CCc1c(-c2ccc(OCc3ccccc3)cc2)[nH]c2cc(C(=O)O)nn2c1=O | < 4.30 | < 4.90 | – | – |
| O=C(O)c1cc2[nH]c(-c3ccc(OCc4ccccc4)cc3)c(CC3CCCO3)c(=O)n2n1 (stereo not drawn) | < 4.90 | 5.00 | – | – |
| O=C(O)c1cc2[nH]c(-c3ccc(OCc4cccc(C(F)(F)F)c4)cc3)c(C3CCCCC3)c(=O)n2n1 | 5.74 | 6.05 | – | – |

Further molecules by rising pIC50 [2], results first:

| pIC50 [1] | pIC50 [2] | IC50 [2] | Compound | Activity (Hepatitis C virus) |
| --- | --- | --- | --- | --- |
| 5.42 | 6.40 | – | O=C(O)c1cc2[nH]c(-c3ccc(OCc4ccccc4)cc3)c(CC3CCCCC3)c(=O)n2n1 | – |
| 5.64 | 6.42 | – | O=C(O)c1cc2[nH]c(-c3cccc(F)c3)c(C3CCCCC3)c(=O)n2n1 | – |
| – | 6.52 | – | O=C(N[C@H](Cc1ccc(O)cc1)C(=O)O)c1cc2[nH]c(-c3ccco3)c(C3CCCCC3)c(=O)n2n1 | – |
| 5.55 | 6.54 | – | O=C(O)c1cc2[nH]c(-c3ccco3)c(C3CCCCC3)c(=O)n2n1 | – |
| – | 6.57 | – | COC(=O)[C@H](Cc1c[nH]c2ccccc12)NC(=O)c1cc2[nH]c(-c3ccco3)c(C3CCCCC3)c(=O)n2n1 | – |
| – | 6.64 | – | O=C(N[C@@H](Cc1c[nH]c2ccccc12)C(=O)O)c1cc2[nH]c(-c3cccc(F)c3)c(C3CCCCC3)c(=O)n2n1 | – |
| – | 6.70 | – | O=C(N[C@@H](Cc1c[nH]c2ccccc12)C(=O)O)c1cc2[nH]c(-c3cccs3)c(C3CCCCC3)c(=O)n2n1 | – |
| – | 6.70 | – | O=C(N[C@H](C(=O)O)c1ccc(O)cc1)c1cc2[nH]c(-c3ccco3)c(C3CCCCC3)c(=O)n2n1 | – |
| – | 6.74 | – | O=C(NS(=O)(=O)Cc1ccccc1)c1cc2[nH]c(-c3ccco3)c(C3CCCCC3)c(=O)n2n1 | – |
| 6.22 | 6.77 | – | O=C(O)c1cc2[nH]c(-c3ccc(OCc4ccccc4)cc3)c(CCC3CCCCC3)c(=O)n2n1 | – |
| – | 7.15 | – | O=C(N[C@@H](Cc1ccc(O)cc1)C(=O)O)c1cc2[nH]c(-c3ccco3)c(C3CCCCC3)c(=O)n2n1 | – |
| – | 7.22 | – | O=C(N[C@@H](Cc1c[nH]c2ccccc12)C(=O)O)c1cc2[nH]c(-c3ccoc3)c(C3CCCCC3)c(=O)n2n1 | – |
| – | 7.30 | – | O=C(N[C@@H](Cc1c[nH]c2ccccc12)C(=O)O)c1cc2[nH]c(-c3ccco3)c(C3CCCCC3)c(=O)n2n1 | 50 µM |
